Measured values reported in paper PMC6026531 (Molecular pharmaceutics, 2017).

Legend:
[1] = Relaxivity measurement of contrast agents; assay type: physicochemical; details: 1.5 T, in water, 37 °C
[2] = system: PC3 prostate tumor xenografts; assay: In vivo MRI of PC3 tumor-bearing mice; design: species or system mouse; details: T1-weighted 3D FLASH, 0.1 mmol/kg i.v., imaged at 10, 20 and 30 min, n = 5
Summary of the method: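 Male athymic nude mice carried subcutaneous PC3 xenografts (100 µL of 4×10^7 cells/mL in Matrigel) and were imaged at 5–8 mm tumor diameter on a 1.0 T scanner. Agents in saline were given i.v. at 0.1 mmol/kg Gd3+, with a gadoteridol control. Images were taken pre-contrast and every 10 min to 30 min by axial T1 spin echo (TR 500 ms, TE 8.144 ms) and coronal 3D FLASH (TR 17.362 ms, TE 6 ms, 15°). CNR was the tumor/muscle ROI signal […] normalised to noise.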

| SMILES | r1 relaxivity [1] | Time of peak CNR in PC3 tumors [2] |
| --- | --- | --- |
| CC(O)CN1CCN(CC(=O)[O-])CCN(CC(=O)[O-])CCN(CC(=O)[O-])CC1.[Gd+3] (stereo not drawn) [Gd(HP-DO3A), gadoteridol] | 2.9 mM⁻¹ s⁻¹ | 10 min |
| O=C([O-])CN1CCN(CC(=O)[O-])CCN(CC(=O)O)CCN(CC(=O)[O-])CC1.[Gd+3] [Gd-DOTA] | 2.9 mM⁻¹ s⁻¹ | – |
